# NS3 helicase inh: inhibitors of HCV NS3 helicase, primary screen, biochemical, Cy5 molecular beacon fluorescence; actives 0.56% (n = 290,000); NS3 helicase DNA unwinding; inhibition, % at 10.9 µM; AID 1800, 2009; Hepatitis C virus NS3 helicase;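 active = inhibition above the mean of all tested compounds plus 3 SD, set per campaign, cut at about 35% in these data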;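 also: 0% = DMSO wells and 100% = thioflavine S control wells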
#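 Measured by: Cy5 fluorescence, 0 and 60 min reads / Assay system: NS3 helicase fragment of HCV / Control set: low DMSO, high thioflavine S at 110 µM / Times: 1 h reaction at 25 °C, ATP-initiated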
# HCV core dimer: inhibitors of HCV core protein dimerization, primary screen, biochemical, TR-FRET, high-throughput | actives 0.33% (n = 300,000) | inhibition, % at 5 µM | TR-FRET GST/Flag-core106 dimerization, 1536-well;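 active = inhibition above the mean of all tested compounds plus 3 SD, set per screening campaign, cut at about 45% in these data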
#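 System: GST-tagged and Flag-tagged HCV core protein residues 1-106 / Input: core106 proteins, GST 13.5 nM and Flag 17 nM / Buffer or medium: KF-containing HEPES buffer, pH 7.45, DTT, CHAPS, BSA / Probe or stimulus: Eu-anti-GST and XL665-anti-Flag labelled anti-tag antibodies / Schedule: 4 h, 22.5 °C incubation / Technique: TR-FRET 671 and 617 nm emission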
# rCAG binder-1: binders of r(CAG) RNA repeats, primary screen, biochemical, fluorescence | r(CAG) RNA repeat, TO-PRO-1 dye displacement fluorescence | inhibition, % at 3 µM | actives 1.3% (n = 370,000);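 active = inhibition above the plate cutoff, the mean of all test compounds on that plate plus 3 SD, cut at about 35% in these data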;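 also: 0% = DMSO alone and 100% = 100 µM mitoxantrone as full dye displacement; higher means more dye released from RNA so lower well fluorescence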
# TAAR1 antag: human TAAR1 antagonists, primary screen, Fluo-8 calcium fluorescence, CHO RD-HGA16 cells | Trace amine-associated receptor 1 (Homo sapiens), Q96RJ0 | antagonist | inhibition, % at 3 µM | actives 1.5% (n = 360,000);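 active = inhibition above a per-plate cutoff, the mean inhibition of test compounds on that plate plus 3 SD, cut at about 49% in these data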;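 also: 0% = DMSO plus EC80 beta-PEA response and 100% = DMSO alone without agonist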
# Target sequence (Q96RJ0 whole entry, looked up): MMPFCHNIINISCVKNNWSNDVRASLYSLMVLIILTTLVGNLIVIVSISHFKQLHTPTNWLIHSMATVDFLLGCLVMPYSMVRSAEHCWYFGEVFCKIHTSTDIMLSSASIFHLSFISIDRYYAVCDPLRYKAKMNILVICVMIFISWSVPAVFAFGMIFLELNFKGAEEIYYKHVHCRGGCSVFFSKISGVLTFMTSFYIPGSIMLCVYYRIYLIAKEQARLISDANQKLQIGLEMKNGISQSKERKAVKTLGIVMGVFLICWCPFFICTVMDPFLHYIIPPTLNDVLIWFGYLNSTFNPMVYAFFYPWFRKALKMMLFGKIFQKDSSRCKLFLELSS
#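 Test system – hTAAR1-expressing CHO RD-HGA16 cells, Gα16-coupled · Reagent – β-PEA at EC80 concentration, post-compound challenge · Compound dosing – 3 µM, single point · Timing – 140 s kinetic read after compound, 140 s after agonist · Detection – Fluo-8 intracellular calcium dye fluorescence, real-time kinetic reads · Control set – DMSO and EC80 PEA controls · Repeats – n of 1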
# TAAR1 agonist: human TAAR1 agonists, primary screen, Fluo-8 calcium fluorescence, CHO RD-HGA16 cells | vehicle wells 0%, saturating PEA agonist 100% | activation, % at 3 µM | actives 0.99% (n = 360,000) | AID 624467, 2012;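 active = activation above the mean activation of all test compounds in the run plus 3 SD, cut at about 38% in these data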
#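 Repeats: no replicates (n 1) | Material: CHO-derived RD-HGA16 cells with stable Gα16 and human TAAR1 | Technique: Kinetic Fluo-8 calcium fluorescence | Schedule: 17-24 h seeding, 75 min 37 °C dye, 30 min RT | Evaluation: % activation from peak over basal fluorescence ratio, DMSO-to-PEA scaled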
# rCAG bind conf: small molecules binding CAG repeat RNA – biochemical, fluorescence, confirmation. shares compounds with rCAG binder-1. r(CAG) RNA repeat, TO-PRO-1 dye displacement fluorescence. actives 70% (n = 4,300). inhibition, % at 3 µM;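 active = inhibition above a per-plate cutoff, the mean inhibition of sample wells plus 3 SD, cut at about 35% in these data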;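 also: loss of TO-PRO-1 fluorescence as compound displaces dye from 1x1 AA loop RNA; 0% = DMSO only wells and 100% = 100 µM mitoxantrone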
# dCAG dye counter: displacement of TO-PRO-1 from CAG DNA duplex, counter-screen for rCAG RNA repeat binder project, biochemical, fluorescence, TO-PRO-1 dye, d(CAG) DNA oligo | shares compounds with rCAG binder-1 | AID 652068, 2013 | inhibition, % at 3 µM | actives 94% (n = 4,300) | d(CAG) DNA oligo TO-PRO-1 dye displacement;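 active = inhibition above its plate's cutoff, the mean test-well inhibition plus 3 SD, cut at about 4.8% in these data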;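 also: 0% = DNA dye mix with DMSO and 100% = 100 µM mitoxantrone; hits displace the dye from DNA and so lower well fluorescence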
# dCAG dye DR: inhibitors of DNA CAG/GTC TO-PRO-1 complex, dose response, counter-screen for rCAG RNA repeat binder project, biochemical, fluorescence, TO-PRO-1 dye; shares compounds with rCAG binder-1; DNA CAG/GTC duplex TO-PRO-1 dye displacement fluorescence; IC50, µM; actives 20% (n = 250); in the data active = IC50 below about 10 µM
# dCAG TOPRO ctr: TO-PRO-1 dye complex inhibitors on d(CAG) DNA, dose response, counter-screen, biochemical, fluorescence, late stage; shares compounds with rCAG binder-1; d(CAG) DNA duplex TO-PRO-1 dye displacement; IC50, µM; actives 80% (n = 30)
# rCAG binder-2: molecules binding r(CAG) RNA repeats, late stage dose response, late-stage follow-up, biochemical, fluorescence, dose response, powder samples. shares compounds with rCAG binder-1. r(CAG) RNA TO-PRO-1 dye displacement. IC50, µM. actives 100% (n = 30). AID 720651, 2013
# * = called active by the depositor; i = inactive; / = not tested or not shown. Sampled rows, rich in hits. Any-hit rate of the full collection: about 3.7%. Unless noted, no rule for the calls is given here.
SMILES,NS3 helicase inh,HCV core dimer,rCAG binder-1,TAAR1 antag,TAAR1 agonist,rCAG bind conf,dCAG dye counter,others
Cc1ccc(N/N=C(/Sc2nnnn2-c2ccccc2)C(=O)c2ccccc2)cc1,9,11,68*,8,-1,53*,21*,dCAG dye DR=i
COc1ccc(-c2ccc3c(n2)CCCN3S(=O)(=O)c2ccc(C(F)(F)F)cc2)cc1,/,/,7,-41,0,/,/,
O=C(O)CN1C(=O)/C(=C\c2cccc(OCc3ccc(Cl)cc3Cl)c2)SC1=S,19,/,79*,11,4,85*,58*,
Cc1[nH]c2ccccc2c1/C=N/Nc1ccc([N+](=O)[O-])cc1,-12,-23,56*,47,14,32,21*,
Cc1ccc(S(=O)(=O)N2[C@@H](c3ccc(Cl)cc3)C(C(=O)O)=CC[C@H]2c2ccc(Cl)cc2)cc1,/,11,82*,55*,2,84*,53*,
COc1cccc(C(=O)Nc2cccc(C(=O)NC3=NN(c4c(Cl)cc(Cl)cc4Cl)C(=O)C3)c2)c1,22,14,56*,3,12,48*,17*,
Cc1cccc(S(=O)(=O)NC(=O)C2(C)CCN2C(=O)c2ccccc2CCc2ccccc2)c1 (stereo not drawn),/,/,39*,1,3,45*,11*,
Cc1ccc2nc(N3C(=O)C(O)=C(C(=O)c4ccco4)C3c3ccc(C)o3)sc2c1 (stereo not drawn),14,9,49*,-36,3,72*,33*,dCAG dye DR=3.8*;dCAG TOPRO ctr=2*;rCAG binder-2=0.92*
O=C(NN=Cc1ccc(F)cc1)c1ccccc1NS(=O)(=O)c1cccs1,/,/,26,25,7,/,/,
COc1cc(C2CC(c3ccccc3)=NN2c2ccccc2)ccc1OCC(=O)O (stereo not drawn),-17,5,41*,-9,10,50*,15*,
CCOC(=O)c1sc2nc(CSc3ccccc3)nc(N3CCC(C(N)=O)CC3)c2c1C,-11,5,0,39,22,/,/,
O=C(Nc1ccc(Br)c2ccccc12)c1ccc2ccccc2c1O,29,46,77*,3,5,78*,40*,
CC1(C)CC(=O)C2=C(C1)c1c(ccc3ccccc13)NC2c1cc([N+](=O)[O-])cc([N+](=O)[O-])c1O (stereo not drawn),21,16,93*,-3,1,89*,64*,
C=CCn1c(SCC(=O)NC2CC2)nc2ccccc2c1=O,/,/,3,7,5,/,/,
COc1cc(/C=C2\C(=O)N(c3ccc(NC(C)=O)cc3)N=C2c2ccccc2)ccc1O,-4,-11,83*,9,0,70*,31*,dCAG dye DR=i
CN1[C@H](Cc2ccccc2)COc2cc(N3CCCC3)ccc2S1(=O)=O,/,/,7,/,/,/,/,
COc1ccc(N2CCN(c3nc4ccccc4nc3NS(=O)(=O)c3ccccc3)CC2)cc1,3,25,57*,5,2,62*,24*,
COC(=O)[C@H](CC(C)C)NC(=O)NCCCc1ccccc1,-2,1,48*,14,-1,1,-2,
COCCNC(=O)c1cccc2c(-c3cccc(C(N)=O)c3)coc12,/,/,2,-20,0,/,/,
Cc1cc(NS(=O)(=O)c2ccc(NC(=O)/C=C/c3ccccc3Cl)cc2)no1,26,10,71*,-12,3,56*,23*,
COC(=O)[C@H](C(C)C)N(CCc1cn(Cc2ccc(C)cc2)nn1)S(=O)(=O)c1ccc(F)cc1Br,/,/,6,/,/,/,/,
COc1ccc(S[C@]2(C(=O)N(C)C)CC(=O)N(C(=O)Nc3ccc(C)c(Cl)c3)[C@@H]2c2ccc(OC)cc2)cc1,/,/,9,/,/,/,/,
N=C1/C(=C/c2cccn2-c2ccc([N+](=O)[O-])cc2)C(=O)N=C2SC=CN12,5,36,3,29,8,/,/,
Cc1nc(SCC(=O)c2ccccc2)[nH]c(=O)c1Oc1ccc(Cl)cc1,29,10,41*,-40,-3,35*,8.5*,
Cn1c(N)c(C(=O)N/N=C/c2ccccc2)sc1=S,-19,-5,43*,-4,-1,21,7.8*,
SMILES,NS3 helicase inh,HCV core dimer,rCAG binder-1,TAAR1 antag,TAAR1 agonist,rCAG bind conf,dCAG dye counter,others
COc1cc(/C=C2\SC(=Nc3ccc(N4CCOCC4)cc3)N(C)C2=O)ccc1OC(C)C(=O)O (stereo not drawn),9,-5,41*,9,1,52*,17*,
O=c1oc2ccccc2c2oc3cc(O)c(O)cc3c12,30,5,41*,-17,0,53*,28*,
CC(C)(C)c1ccc(S(=O)(=O)NCC(=O)N2CCN(c3ncccn3)CC2)cc1,/,/,1,/,/,/,/,
COc1ccc(C(=NNc2ccccc2C(=O)O)c2ccc(OC)cc2)cc1,24,16,83*,10,-1,66*,26*,
C=CCn1c(=NC(=O)c2cc(-c3cccs3)nc3ccccc23)sc2cc(S(N)(=O)=O)ccc21,14,6,30,9,1,/,/,
O=C(CCc1ccccc1)Nc1cc2c3c(c1)CCC(=O)N3CCC2,/,2,42*,-22,1,8,1,
COC(=O)[C@]12C[C@H](CC(=O)N3CCCCC3)C(=O)N(Cc3ccco3)C1=C[C@H](C(C)(C)C)O[C@@H]2C,/,/,-4,/,/,/,/,
O=C1NC(=Nc2ccccc2Cl)S/C1=C\c1cccc([N+](=O)[O-])c1O,29,6,89*,41,-4,70*,33*,dCAG dye DR=i
COc1cc2c(cc1NC(=O)CSc1nnc(-c3ccccn3)n1-c1ccccc1)oc1ccccc12,/,/,10,/,/,/,/,

# Screens (PubChem)
